Results reported in ChEMBL document CHEMBL4145584, “Non-geminal Aliphatic Dihalogenation Pattern in Dichlorinated Diaporthins from Hamigera fusca NRRL 35721” (2018).

Columns and labels:
Format in all cases: functional
[1] = Cytotoxicity against human CCD25sk cells after 72 hrs by MTT assay
In short: (§1)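 Human cell panel of fibroblasts (CCD25sk), neuroblastoma (SHSY5), pancreatic carcinoma (MiaPaca-2), breast adenocarcinoma (MCF-7), hepatocellular carcinoma (HepG2), melanoma (A2058) and lung carcinoma (A549), tested by colorimetric MTT viability read-out. Doxorubicin served as positive control, and results were expressed as CC50.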

SH-SY5Y = assay: Cytotoxicity against human SH-SY5Y cells after 72 hrs by MTT assay; in short: as §1
HeLa = assay: Cytotoxicity against human HeLa cells
MIA PaCa-2 = assay: Cytotoxicity against human MIAPaCa2 cells after 72 hrs by MTT assay; conditions: MIA PaCa-2, 72 h; in short: as §1
MCF7 = assay: Cytotoxicity against human MCF7 cells after 72 hrs by MTT assay; conditions: MCF7, 72 h; in short: as §1
HepG2 = assay: Cytotoxicity against human HepG2 cells after 72 hrs by MTT assay; conditions: HepG2, 72 h; in short: as §1
A2058 = assay: Cytotoxicity against human A2058 cells after 72 hrs by MTT assay; conditions: A2058, 72 h; in short: as §1
A549 = assay: Cytotoxicity against human A549 cells after 72 hrs by MTT assay; conditions: A549, 72 h; in short: as §1

Row | Compound | CC50 [1] | CC50 (SH-SY5Y) | further results
1 | COc1cc(OC)c2c(=O)oc(C[C@@H](O)C(Cl)Cl)cc2c1 | 27 µM | 19.4 µM | –
2 | COc1cc(O)c2c(=O)oc(C[C@@H](O)C(Cl)Cl)cc2c1 | – | – | CC50 (HeLa): 28 µM
3 | COc1cc(OC)c2c(=O)oc([C@@H](Cl)[C@@H](O)CCl)cc2c1 (relative stereo) | – | 36.2 µM | –
4 | COc1cc(OC)c2c(=O)oc([C@H](Cl)[C@@H](O)CCl)cc2c1 (relative stereo) | – | 39.2 µM | –
5 | COc1cccc2c1C(=O)c1c(O)c3c(c(O)c1C2=O)C[C@@](O)(C(=O)CO)C[C@@H]3O[C@H]1C[C@H](N)[C@H](O)[C@H](C)O1 [DOXORUBICIN] | 0.85 µM | 0.7 µM | CC50 (MIA PaCa-2): 2.97 µM; CC50 (MCF7): 7 µM; CC50 (HepG2): 1.95 µM; CC50 (A2058): 1.79 µM; CC50 (A549): 10.5 µM
